Source: ChEMBL document CHEMBL4196093, “Small-Molecule Activator of UNC-51-Like Kinase 1 (ULK1) That Induces Cytoprotective Autophagy for Parkinson's Disease Treatment” (J Med Chem, 2018)

Key:
[1] = molecular target: T1, Serine/threonine-protein kinase ULK1 (Homo sapiens) (UniProt O75385); assay: Induction of human recombinant N-terminal GST tagged-ULK1 (1 to 649 residues) kinase activity expressed in baculovirus infected insect Sf9 cells at 100 nM using MBP as substrate after 60 mins by ADP-glo assay relative to control
T1 sequence (whole entry): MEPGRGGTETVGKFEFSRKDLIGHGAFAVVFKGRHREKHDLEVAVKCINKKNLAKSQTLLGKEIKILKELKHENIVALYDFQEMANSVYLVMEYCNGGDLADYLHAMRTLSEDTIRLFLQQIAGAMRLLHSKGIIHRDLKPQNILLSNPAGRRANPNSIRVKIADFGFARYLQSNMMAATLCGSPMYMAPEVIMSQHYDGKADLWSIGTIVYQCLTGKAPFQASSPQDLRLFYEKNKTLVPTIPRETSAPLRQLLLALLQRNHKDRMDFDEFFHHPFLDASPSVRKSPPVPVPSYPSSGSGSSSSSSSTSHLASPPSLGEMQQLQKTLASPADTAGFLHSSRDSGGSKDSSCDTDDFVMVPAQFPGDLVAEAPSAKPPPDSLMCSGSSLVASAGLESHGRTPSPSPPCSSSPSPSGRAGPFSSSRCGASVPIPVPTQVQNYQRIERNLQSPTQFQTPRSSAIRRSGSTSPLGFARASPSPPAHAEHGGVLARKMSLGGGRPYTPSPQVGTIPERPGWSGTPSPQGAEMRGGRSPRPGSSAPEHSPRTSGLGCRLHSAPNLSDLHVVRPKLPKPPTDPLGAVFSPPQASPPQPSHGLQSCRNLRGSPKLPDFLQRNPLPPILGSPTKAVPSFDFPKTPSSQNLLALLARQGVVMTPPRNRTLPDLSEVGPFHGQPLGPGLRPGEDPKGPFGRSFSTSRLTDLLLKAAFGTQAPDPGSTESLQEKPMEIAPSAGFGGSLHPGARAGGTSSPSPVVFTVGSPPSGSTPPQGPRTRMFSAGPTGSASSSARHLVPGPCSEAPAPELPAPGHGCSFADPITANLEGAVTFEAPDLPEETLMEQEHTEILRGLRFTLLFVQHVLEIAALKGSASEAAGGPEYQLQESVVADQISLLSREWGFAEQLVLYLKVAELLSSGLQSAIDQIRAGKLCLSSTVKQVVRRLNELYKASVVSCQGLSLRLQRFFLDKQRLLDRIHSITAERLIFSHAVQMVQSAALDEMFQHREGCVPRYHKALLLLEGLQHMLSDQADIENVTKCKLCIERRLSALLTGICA
In short: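 Recombinant human ULK1 (10 ng) with MBP (0.1 µg/µl)/10 µM ATP and compound at 100 nM in 40 mM Tris pH 7.5, 20 mM MgCl2, 50 µM DTT, 0.1 mg/ml BSA. Incubated 60 min at room temperature; ADP-Glo luminescence read. Three independent experiments, mean ± SEM.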

[2] = molecular target: T1, Serine/threonine-protein kinase ULK1 (Homo sapiens); assay: Induction of ULK1-mediated autophagy in human SH-SY5Y cells at 1 uM after 6 hrs by MDC-staining based flow cytometric analysis relative to control; assay type: cell-based
In short: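 Autophagy scored as percentage of MDC-positive SH-SY5Y cells by flow cytometry after 1 µM compound; mean ± SEM.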

Compound	Activity [1] [%]	Activity [2] [%]
Cc1ccccc1NC(=O)[C@H](NCCc1ccc(N(C)C)cc1)c1ccccc1	143	13.5
Cc1ccc(NC(=O)N[C@@H](C(=O)N[C@H](C)c2ccccc2)c2ccccc2)cc1	148	16.6
COc1ccc(N2CCN(CC(OC(=O)c3cccc(C)c3)c3ccccc3)CC2)cc1 (configuration not stated)	141	8.56
COc1ccc(NC(=O)N[C@@H](C(=O)Nc2cccc(Br)c2)c2ccccc2)cc1	157	28.6
O=C(Nc1cccc(Br)c1)[C@H](NC(=S)Nc1cc(C(F)(F)F)cc(C(F)(F)F)c1)c1ccccc1	217	39.6
Cc1cccc(C)c1NC(=O)N[C@@H](C(=O)Nc1cccc(Br)c1)c1ccccc1	155	27.1
C[C@@H](NC(=O)[C@H](NC(=O)Nc1ccc(C(F)(F)F)cc1)c1ccccc1)c1ccccc1	209	38.3
COc1ccc(CCNC(=O)N[C@@H](C(=O)Nc2ccc(C)cc2)c2ccccc2)cc1OC	148	24.3
O=C(Nc1ccc(F)cc1F)[C@H](NCCc1cccc(F)c1)c1ccccc1	161	23.4
C[C@@H](NC(=O)[C@H](NC(=O)Nc1ccccc1Cl)c1ccccc1)c1ccccc1	158	19.3
O=C(Nc1ccc(C(F)(F)F)cc1)N[C@@H](C(=O)Nc1cc(F)ccc1F)c1ccccc1	227	43.6
COc1cccc(CCN[C@@H](C(=O)Nc2ccccc2C)c2ccccc2)c1	140	16.2
Cc1ccccc1NC(=O)[C@H](NCCc1ccc([N+](=O)[O-])cc1)c1ccccc1	142	16.6
COc1ccc(N2CCN(CC(OC(=O)c3ccc(F)cc3)c3ccccc3)CC2)cc1 (configuration not stated)	168	11.1
Cc1ccccc1NC(=O)[C@H](NCCc1ccc(Cl)c(Cl)c1)c1ccccc1	153	20.3
C[C@@H](NC(=O)[C@H](NC(=O)Nc1cccc(Cl)c1)c1ccccc1)c1ccccc1	169	22.7
O=C(Nc1ccc(F)cc1F)[C@H](NCCc1ccc(O)cc1)c1ccccc1	198	32.1
COc1ccc(CCNC(=O)N[C@@H](C(=O)Nc2ccccc2Cl)c2ccccc2)cc1OC	152	27.9
Cc1ccccc1NC(=O)[C@H](NC(=O)Nc1cccc2ccccc12)c1ccccc1	146	24.4
O=C(Nc1ccccc1Cl)N[C@@H](C(=O)Nc1cccc(Br)c1)c1ccccc1	161	26.3
COc1ccc(CCNC(=S)N[C@@H](C(=O)Nc2ccccc2)c2ccccc2)cc1OC	170	36.7

Compound	Activity [1] [%]	Activity [2] [%]
O=C(Nc1ccc(F)cc1F)[C@H](NCCc1ccc(Cl)c(Cl)c1)c1ccccc1	174	31.4
Cc1ccccc1NC(=O)[C@H](NCCc1cc(Cl)ccc1O)c1ccccc1	146	15.3
COc1ccc(CCNC(=O)N[C@@H](C(=O)Nc2c(C)cccc2C)c2ccccc2)cc1OC	144	23.2
O=C(Nc1cccc2ccccc12)N[C@@H](C(=O)Nc1cccc(Br)c1)c1ccccc1	150	24.6
Cc1ccc(NC(=O)N[C@@H](C(=O)Nc2ccccc2C)c2ccccc2)cc1	174	34.9
O=C(Nc1ccccc1Cl)N[C@@H](C(=O)Nc1cc(F)ccc1F)c1ccccc1	144	19.6
O=C(Nc1ccc(C(F)(F)F)cc1)N[C@@H](C(=O)Nc1cccc(Br)c1)c1ccccc1	179	33.6
COc1ccc(NC(=O)N[C@@H](C(=O)N[C@H](C)c2cc(F)ccc2F)c2ccccc2)cc1	153	30.9
COc1ccc(CCN[C@@H](C(=O)Nc2ccc(F)cc2F)c2ccccc2)cc1OC	151	22.4
COc1ccc(N2CCN(CC(OC(=O)c3ccccc3F)c3ccccc3)CC2)cc1 (configuration not stated)	152	11.8
O=C(Nc1cccc2ccccc12)N[C@@H](C(=O)Nc1cc(F)ccc1F)c1ccccc1	151	22.3
Cc1ccccc1NC(=O)[C@H](NC(=O)Nc1c(C)cccc1C)c1ccccc1	149	24.2
C[C@@H](NC(=O)[C@H](NC(=O)Nc1cccc2ccccc12)c1ccccc1)c1ccccc1	149	19.6
COc1ccc(N2CCN(CC(OC(=O)c3cccc(C(F)(F)F)c3)c3ccccc3)CC2)cc1 (configuration not stated)	162	11.6
CN1CCN(CC(OC(=O)c2ccccc2C(F)(F)F)c2ccccc2)CC1 (configuration not stated)	151	10
Cc1ccccc1NC(=O)[C@H](NCCc1ccc2[nH]ccc2c1)c1ccccc1	144	16.8
Cc1ccccc1NC(=O)[C@H](NCCc1ccc(F)cc1)c1ccccc1	164	24.5
C[C@@H](NC(=O)[C@H](NC(=S)Nc1ccccc1)c1ccccc1)c1ccccc1	169	32.2
COc1ccc(C(=O)OC(CN2CCN(c3ccc(OC)cc3)CC2)c2ccccc2)cc1 (configuration not stated)	155	11.2
Cc1ccccc1NC(=O)[C@H](NCCc1ccc(O)cc1)c1ccccc1	158	21
COc1ccc(CCNC(=O)N[C@@H](C(=O)Nc2ccc(C(F)(F)F)cc2)c2ccccc2)cc1OC	163	33.5

Compound	Activity [1] [%]	Activity [2] [%]
CN1CCN(CC(OC(=O)Cc2ccccn2)c2ccccc2)CC1 (configuration not stated)	143	9.99
COc1ccc(CCNC(=O)N[C@@H](C(=O)Nc2cccc3ccccc23)c2ccccc2)cc1OC	139	20.9
CN1CCN(CC(OC(=O)c2cccc(Br)c2)c2ccccc2)CC1 (configuration not stated)	159	11.4
Cc1cccc(C)c1NC(=O)N[C@@H](C(=O)N[C@H](C)c1ccccc1)c1ccccc1	144	16.2
COc1ccc(NC(=O)[C@H](NC(=O)NCCc2ccc(OC)c(OC)c2)c2ccccc2)cc1	141	21.1
Cc1ccccc1NC(=O)[C@H](NC(=S)Nc1ccccc1)c1ccccc1	179	36.2
COc1cccc(CCN[C@@H](C(=O)Nc2ccc(F)cc2F)c2ccccc2)c1	148	20.6
COc1ccc(CCNC(=S)N[C@@H](C(=O)Nc2cc(C(F)(F)F)cc(C(F)(F)F)c2)c2ccccc2)cc1OC	184	39
COc1ccc(NC(=O)N[C@@H](C(=O)Nc2ccccc2C)c2ccccc2)cc1	158	30.4
Cc1ccc(NC(=O)N[C@@H](C(=O)Nc2cc(F)ccc2F)c2ccccc2)cc1	153	24
Cc1ccccc1NC(=O)[C@H](NC(=O)Nc1ccc(C(F)(F)F)cc1)c1ccccc1	183	38.4
COc1ccc(N2CCN(CC(OC(=O)c3cccc(Cl)c3)c3ccccc3)CC2)cc1 (configuration not stated)	163	13.4
Cc1ccc(NC(=O)N[C@@H](C(=O)Nc2cccc(Br)c2)c2ccccc2)cc1	147	25.4
COc1ccc(N2CCN(CC(OC(=O)c3ccc(Cl)cc3Cl)c3ccccc3)CC2)cc1 (configuration not stated)	150	11.8
O=C(Nc1cccc(Cl)c1)N[C@@H](C(=O)Nc1cccc(Br)c1)c1ccccc1	152	24.1
Cc1ccccc1NC(=O)[C@H](NC(=O)Nc1cccc(Cl)c1)c1ccccc1	156	27.4
Cc1ccc(CCN[C@@H](C(=O)Nc2ccccc2C)c2ccccc2)cc1	139	13.8
COc1ccc(N2CCN(CC(OC(=O)c3ccc(C(F)(F)F)cc3)c3ccccc3)CC2)cc1 (configuration not stated)	171	14.2
O=C(Nc1cccc(Br)c1)[C@H](NC(=S)Nc1ccccc1)c1ccccc1	176	32.9
